Values after ≈ are worked out from the molar mass of the structure shown. Where a name gives a salt, the structure may show the parent alone.
Tests used:
[1] = target: T1, SaFtsZ (Staphylococcus aureus, UniProt P0A031); assay: FtsZ polymerization assay; type: biochemical; conditions: for Impact on SaFtsZ polymerization (A340) / Stability of compound-induced SaFtsZ polymers to added GDP: compound 40 μg/mL, 1 mM GTP; for Impact on SaFtsZ polymerization (A340): 10 μM SaFtsZ, 25 °C; for Stability of compound-induced SaFtsZ polymers to added GDP: 1 mM GDP added
T1 sequence (P0A031 1-390): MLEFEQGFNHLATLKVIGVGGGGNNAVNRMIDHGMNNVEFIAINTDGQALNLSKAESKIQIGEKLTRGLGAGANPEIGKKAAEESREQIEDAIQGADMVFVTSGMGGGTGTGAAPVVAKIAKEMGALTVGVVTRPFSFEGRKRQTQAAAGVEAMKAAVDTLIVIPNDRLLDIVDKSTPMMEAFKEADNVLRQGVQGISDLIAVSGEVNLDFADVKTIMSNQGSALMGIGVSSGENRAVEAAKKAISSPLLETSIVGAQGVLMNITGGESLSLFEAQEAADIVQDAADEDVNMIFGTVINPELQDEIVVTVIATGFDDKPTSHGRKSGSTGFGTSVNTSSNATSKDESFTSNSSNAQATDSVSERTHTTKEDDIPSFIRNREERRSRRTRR

[2] = MTT cytotoxicity assay, HEK293; type: cell-based, human; conditions: human, HEK293 cells
Summary of the method: (§1)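 MTT tetrazolium assay in 96-well plates. Cells were grown […] at 37 °C in 5% CO2 and passaged in DMEM. Each well was seeded with 1500 cells, and triplicate wells were exposed continuously to varying concentrations of test compound for four days. MTT was read at the end of day 4, and IC50 was determined.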

[3] = MTT cytotoxicity assay, MDCK; type: cell-based, canine; conditions: dog, MDCK cells
Summary of the method: as §1

[4] = test system: HEK293 cells; assay: MTT cytotoxicity assay, HEK293; type: cell-based, human; conditions: 10 μM, MTT
Summary of the method: as §1

[5] = target: microtubule-associated protein (MAP)-rich porcine β-tubulin (Sus scrofa, UniProt P02554); assay: Tubulin polymerization assay; type: biochemical; conditions: tubulin 2 mg/mL
microtubule-associated protein (MAP)-rich porcine β-tubulin, sequence (P02554 whole entry): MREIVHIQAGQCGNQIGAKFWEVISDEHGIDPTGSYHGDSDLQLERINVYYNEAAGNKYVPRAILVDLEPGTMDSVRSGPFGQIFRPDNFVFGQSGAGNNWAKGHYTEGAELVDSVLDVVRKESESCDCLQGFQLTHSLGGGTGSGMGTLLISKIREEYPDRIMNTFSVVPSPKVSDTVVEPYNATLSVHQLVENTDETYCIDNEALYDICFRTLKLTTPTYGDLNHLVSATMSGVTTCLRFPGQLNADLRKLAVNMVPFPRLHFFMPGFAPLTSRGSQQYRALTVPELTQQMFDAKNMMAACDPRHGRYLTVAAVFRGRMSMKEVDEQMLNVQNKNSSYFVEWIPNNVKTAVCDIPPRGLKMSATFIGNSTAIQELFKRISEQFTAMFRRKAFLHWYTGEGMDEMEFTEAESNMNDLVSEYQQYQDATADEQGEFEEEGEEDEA
microtubule-associated protein (MAP)-rich porcine β-tubulin, sequence (P02550 whole entry partner): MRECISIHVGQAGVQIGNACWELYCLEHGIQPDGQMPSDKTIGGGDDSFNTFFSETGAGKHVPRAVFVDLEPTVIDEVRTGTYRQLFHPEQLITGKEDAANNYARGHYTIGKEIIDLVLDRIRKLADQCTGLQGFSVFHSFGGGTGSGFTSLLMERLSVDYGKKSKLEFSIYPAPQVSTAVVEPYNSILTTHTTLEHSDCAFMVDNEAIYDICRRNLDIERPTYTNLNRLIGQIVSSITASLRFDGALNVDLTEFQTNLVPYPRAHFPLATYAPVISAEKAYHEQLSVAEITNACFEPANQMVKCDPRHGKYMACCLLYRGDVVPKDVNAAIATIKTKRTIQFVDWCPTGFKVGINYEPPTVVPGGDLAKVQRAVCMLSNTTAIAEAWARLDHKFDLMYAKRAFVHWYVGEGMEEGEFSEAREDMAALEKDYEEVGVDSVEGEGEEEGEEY
Summary of the method: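 MAP-rich porcine tubulin (70% tubulin, 30% MAPs) at 2 mg/mL with 1 mM GTP in 80 mM PIPES NaOH (pH 7.0), 2 mM MgCl2, 1 mM EGTA. Test compound 40 μg/mL, paclitaxel 25 μg/mL or nocodazole 10 μg/mL as comparators, or DMSO vehicle. Turbidity (A340) read continuously at 37 °C over 60 min.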

[6] = target: T1, SaFtsZ; assay: FtsZ GTPase assay; type: biochemical; conditions: for Concentration dependence of the impact on SaFtsZ GTPase activity: 10 μM SaFtsZ, Fig. 4
[7] = test system: S. aureus 8325-4 (MSSA); assay: MIC assay, CLSI broth microdilution, MSSA; type: cell-based; conditions: Staphylococcus aureus, 24 h, read-out: MIC S. aureus 8325-4 (MSSA), lowest concentration at which growth is ≥90% inhibited, CAMH broth, 37 °C

## COc1cc2cc(-c3cccc(C(C)(C)C)c3)nc(CCN)c2cc1OC [Compound 17a, 2-(3-(3-(t-Butyl)phenyl)-6,7-dimethoxyisoquinolin-1-yl)ethanamine]
[1]
  Impact on SaFtsZ polymerization (A340): stimulate SaFtsZ polymerization
  Stability of compound-induced SaFtsZ polymers to added GDP: stable to the depolymerizing effects of GDP
[2]
  IC50 at 4 days: 2200 to 3500 nM
[3]
  IC50 at 4 days: 2200 to 3500 nM

## COc1cc2cc(-c3cccc(C(C)(C)C)c3)nc(CN)c2cc1OC [Compound 16a, (3-(3-(t-Butyl)phenyl)-6,7-dimethoxyisoquinolin-1-yl)methanamine]
[4]
  Human cell toxicity at the highest concentration tested: no significant human cell toxicity

## COc1cc2cc(-c3cccc(C(C)(C)C)c3)nc(CN=C(N)N)c2cc1OC [Compound 19a, 2-((3-(3-(t-Butyl)phenyl)-6,7-dimethoxyisoquinolin-1-yl)methyl)guanidine]
[1]
  Impact on SaFtsZ polymerization (A340): stimulate SaFtsZ polymerization
[5]; compound 40 μg/mL, 37 °C
  Impact on polymerization of porcine β-tubulin (A340): neither 7b nor 19a exert a significant impact

## CN[C@H](CC(C)C)C(=O)N[C@H]1C(=O)N[C@@H](CC(N)=O)C(=O)N[C@H]2C(=O)N[C@H]3C(=O)N[C@H](C(=O)N[C@H](C(=O)O)c4cc(O)cc(O)c4-c4cc3ccc4O)[C@H](O)c3ccc(c(Cl)c3)Oc3cc2cc(c3O[C@@H]2O[C@H](CO)[C@@H](O)[C@H](O)[C@H]2O[C@H]2C[C@](C)(N)[C@H](O)[C@H](C)O2)Oc2ccc(cc2Cl)[C@H]1O [Vancomycin, reference compound]
[1]
  Impact on SaFtsZ polymerization (A340): no impact on the polymerization of SaFtsZ
[6]; 40 μg/mL, percentage of activity with vehicle (DMSO) alone, mean of two ± SD
  Percent GTPase activity: no significant impact

## COc1cc2cc(-c3cccc(C(C)(C)C)c3)nc(C/N=C(/C)N)c2cc1OC [Compound 18a, N′-((3-(3-(t-butyl)phenyl)-6,7-dimethoxyisoquinolin-1-yl)methyl)acetimidamide]
[1]
  Impact on SaFtsZ polymerization (A340): stimulate SaFtsZ polymerization
[6]
  Concentration dependence of the impact on SaFtsZ GTPase activity: stimulate GTPase activity at lower concentrations, followed by inhibition at higher concentrations

## COc1cc2cc(-c3cccc(-c4ccccc4)c3)nc(CCN=C(N)N)c2cc1OC [Compound 15a, 2-(2-(3-([1,1′-Biphenyl]-3-yl)-6,7-dimethoxyisoquinolin-1-yl)ethyl)guanidine]
[1]
  Impact on SaFtsZ polymerization (A340): stimulate SaFtsZ polymerization
[6]
  Concentration dependence of the impact on SaFtsZ GTPase activity: stimulate GTPase activity at lower concentrations, followed by inhibition at higher concentrations
[4]
  Human cell toxicity at the highest concentration tested: no significant human cell toxicity

## COc1cc2cc(-c3cccc(-c4ccccc4)c3)nc(CN=C(N)N)c2cc1OC [Compound 13a, 2-((3-([1,1′-biphenyl]-3-yl)-6,7-dimethoxyisoquinolin-1-yl)methyl)guanidine trifluo roacetate]
[4]
  Human cell toxicity at the highest concentration tested: no significant human cell toxicity

## COc1cc2cc(-c3cccc(C(C)(C)C)c3)nc(CCN=C(N)N)c2cc1OC [Compound 20a, 2-(2-(3-(3-(t-Butyl)phenyl)-6,7-dimethoxyisoquinolin-1-yl)ethyl)guanidine]
[7]
  MIC: 2 to 4 µg/mL (≈ 4.92 to 9.84 µM)
[1]; 20, 30 and 40 μg/mL
  Concentration dependence of the enhancement of SaFtsZ polymerization: enhances SaFtsZ polymerization increases with increasing compound concentration
[1]
  Impact on SaFtsZ polymerization (A340): stimulate SaFtsZ polymerization
  Stability of compound-induced SaFtsZ polymers to added GDP: stable to the depolymerizing effects of GDP

## COC(=O)Nc1nc2cc(C(=O)c3cccs3)ccc2[nH]1 [nocodazole, reference compound]
[5]; 10 μg/mL, positive control
  Impact on polymerization of porcine β-tubulin (A340): produce their expected impacts on tubulin polymerization dynamics

## CC(=O)O[C@H]1C(=O)[C@@]2(C)[C@H]([C@H](OC(=O)c3ccccc3)[C@]3(O)C[C@H](OC(=O)[C@H](O)[C@@H](NC(=O)c4ccccc4)c4ccccc4)C(C)=C1C3(C)C)[C@]1(OC(C)=O)CO[C@@H]1C[C@@H]2O [paclitaxel, reference compound]
[5]; 25 μg/mL, positive control
  Impact on polymerization of porcine β-tubulin (A340): produce their expected impacts on tubulin polymerization dynamics

## COc1cc2cc(-c3cccc(-c4ccc(C(C)(C)C)cc4)c3)nc(CN=C(N)N)c2cc1OC [Compound 21a, 2-((3-(4′-(t-Butyl)-[1,1′-biphenyl]-3-yl)-6,7-dimethoxyisoquinolin-1-yl)methyl)guanidine trifluoroacetate]
[7]
  MIC: 2 to 4 µg/mL

## COc1cc2cc(-c3cccc(-c4ccccc4)c3)nc(N=C(N)N)c2cc1OC [Compound 10a, 2-(3-([1,1′-biphenyl]-3-yl)-6,7-dimethoxyisoquinolin-1-yl)guanidine]
[2]
  IC50 at 4 days: 2200 to 3500 nM
[3]
  IC50 at 4 days: 2200 to 3500 nM

## COc1cc2cc(-c3cccc(-c4ccc(-c5ccccc5)cc4)c3)[n+](C)c(C)c2cc1OC.[I-] [Compound 5b, 3-([1,1′:4′,1″-Terphenyl]-3-yl)-6,7-dimethoxy-1,2-dimethy lisoquinolin-2-ium iodide]
[1]
  Impact on SaFtsZ polymerization (A340): stimulate SaFtsZ polymerization

## COc1cc2cc(-c3cccc(-c4ccc(C(C)(C)C)cc4)c3)nc(C)c2cc1OC [Compound 7a, 3-(4′-(t-Butyl)-[1,1′-biphenyl]-3-yl)-6,7-dimethoxy-1-methylisoquinoline]
[1]
  Impact on SaFtsZ polymerization (A340): did not significantly impact SaFtsZ polymerization

## COc1cc2cc(-c3cccc(-c4ccc(C(C)(C)C)cc4)c3)[n+](C)c(C)c2cc1OC.[I-] [Compound 7b, 3-(4′-(t-Butyl)-[1,1′-biphenyl]-3-yl)-6,7-dimethoxy-1,2-dimethylisoquinolin-2-ium iodide]
[1]
  Impact on SaFtsZ polymerization (A340): stimulate SaFtsZ polymerization
  Stability of compound-induced SaFtsZ polymers to added GDP: stable to the depolymerizing effects of GDP
[5]; compound 40 μg/mL, 37 °C
  Impact on polymerization of porcine β-tubulin (A340): neither 7b nor 19a exert a significant impact

## NC(=O)c1c(F)ccc(OCc2nc3cc(Cl)cnc3s2)c1F [PC190723, reference compound]
[1]
  Impact on SaFtsZ polymerization (A340): stimulate SaFtsZ polymerization

## COc1cc2cc(-c3cccc(C(C)(C)C)c3)nc(C)c2cc1OC [Compound 4a, 3-(3-(t-Butyl)phenyl)-6,7-dimethoxy-1-methylisoquino line]
[1]
  Impact on SaFtsZ polymerization (A340): did not significantly impact SaFtsZ polymerization

## COc1ccc2cc3[n+](cc2c1OC)CCc1cc2c(cc1-3)OCO2 [Berberine, berberine, reference compound]
[1]
  Impact on SaFtsZ polymerization (A340): did not significantly impact SaFtsZ polymerization

Reference: PMC3947851 (Bioorganic & medicinal chemistry, 2012)
